The results in this text go back to ChEMBL document CHEMBL1140801, “Potency and selectivity of P2/P3-modified inhibitors of cysteine proteases from trypanosomes” (Bioorg Med Chem Lett, 2008).

Broadly, the Ki is a measure of affinity in units of concentration, obtained from inhibition or displacement.

The subject of data set [1] is Trypanosoma brucei. Description: Ratio of Kinact to Ki of Trypanosoma brucei rhodesain. The method, boiled down: (§1)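 Rhodesain at 2 nM was added to inhibitor dilutions (10 to 0.01 μM) containing 10 μM Z-Phe-Arg-AMC in buffer A. Progress curves were run for 300 s at room temperature. Linear k_obs versus [I] gave k_ass by linear regression. Hyperbolic dependence gave k_inact and K_i by nonlinear fit to a two-step irreversible mechanism.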

Data set [2] can be described thus: (§2) Inhibition of Trypanosoma brucei rhodesain. The method, boiled down: as §1
Data set [3] deals with Trypanosoma brucei. The description is as §2. In outline: as §1
Data set [4] deals with Trypanosoma brucei. Description: Ratio of Kinact to Ki of Trypanosoma brucei cathepsin B. In outline: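 TbCatB at 40 nM was added to inhibitor dilutions (10–0.1 μM) containing 10 μM Z-Phe-Arg-AMC in buffer A. Progress curves were run for 300 s at room temperature. For hyperbolic k_obs dependence, k_inact and K_i were fitted by nonlinear regression to a two-step irreversible inhibition equation, with an [S]/K_m correction.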

In data set [5] the target is Cruzipain (Trypanosoma cruzi) (UniProt P25779). Description: Ratio of Kinact to ki of Trypanosoma cruzi cruzain. The method, boiled down: (§3)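 Cruzain at 2 nM was added to inhibitor dilutions (10 to 0.01 μM) containing 10 μM Z-Phe-Arg-AMC in buffer A. Progress curves were run for 150 s at room temperature. k_ass came from linear regression when k_obs was linear in [I]. If saturating, k_inact and K_i came from nonlinear fitting to a two-step irreversible inhibition model.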

The target is the same in data set [6]. Description: (§4) Inhibition of Trypanosoma cruzi cruzain. In outline:
as §3

The next data set has as its target Cruzipain (Trypanosoma cruzi, UniProt P25779). The data set is described as §4. In outline:
as §3

In another data set the test system is J774. Description: Cytotoxicity against mouse J774 macrophage. In kind it is cell-based. The method, boiled down: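 J774 macrophages infected with T. cruzi were treated with compound at 10 μM. Macrophage toxicity was scored yes/no alongside macrophage survival in days.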
For a further data set, the system named is Trypanosoma cruzi. Description: Antiparasitic activity against Trypanosoma cruzi in J774 macrophage. In kind it is functional. The method, boiled down: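 T. cruzi-infected J774 macrophages exposed to compound at 10 μM; read-out is how many days the macrophages survive, with macrophage toxicity also scored. Untreated infected cultures serve as control.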

Molecules are shown by their SMILES.

Sequence of Cruzipain (Trypanosoma cruzi) (P25779 123-467 limits assumed): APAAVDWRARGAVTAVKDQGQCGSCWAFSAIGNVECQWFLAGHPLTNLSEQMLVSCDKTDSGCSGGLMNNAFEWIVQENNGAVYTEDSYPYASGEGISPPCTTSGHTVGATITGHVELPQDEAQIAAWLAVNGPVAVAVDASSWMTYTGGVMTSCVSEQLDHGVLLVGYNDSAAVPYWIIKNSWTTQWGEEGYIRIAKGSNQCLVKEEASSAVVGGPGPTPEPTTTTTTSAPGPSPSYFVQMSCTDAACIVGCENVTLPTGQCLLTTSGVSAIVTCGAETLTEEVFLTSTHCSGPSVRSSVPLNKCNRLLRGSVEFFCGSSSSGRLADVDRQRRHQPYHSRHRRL
Sequence of Cruzipain (P25779 whole entry): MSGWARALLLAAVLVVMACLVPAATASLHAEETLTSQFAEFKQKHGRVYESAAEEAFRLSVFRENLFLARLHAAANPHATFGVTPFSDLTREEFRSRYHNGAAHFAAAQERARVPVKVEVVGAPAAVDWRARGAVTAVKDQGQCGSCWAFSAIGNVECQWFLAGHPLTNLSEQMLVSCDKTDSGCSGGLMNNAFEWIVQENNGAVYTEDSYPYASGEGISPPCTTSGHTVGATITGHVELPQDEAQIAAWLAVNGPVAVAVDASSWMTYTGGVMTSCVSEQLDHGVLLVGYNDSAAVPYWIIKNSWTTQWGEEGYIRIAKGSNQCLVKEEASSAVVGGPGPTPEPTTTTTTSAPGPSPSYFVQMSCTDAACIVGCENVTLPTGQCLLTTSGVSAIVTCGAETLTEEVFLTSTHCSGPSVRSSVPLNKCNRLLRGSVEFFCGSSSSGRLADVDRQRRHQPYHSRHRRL

Take `O=C(N[C@@H](Cc1cccc(C(F)(F)F)c1)C(=O)N[C@H](/C=C/S(=O)(=O)c1ccccc1)CCc1ccccc1)c1ccccn1`: the figures for the Ratio (in the data set on Trypanosoma brucei [1]; in [5]) were 6000 M⁻¹ s⁻¹ and 3100 M⁻¹ s⁻¹, respectively. For the same molecule, the Ki in data set [2] is 280 nM; at Cruzipain, 150 nM. Moreover, the Kinact in the data set on Trypanosoma brucei [3] was determined as 0.0017 s⁻¹; in data set [6], 0.00047 s⁻¹. For the same molecule, the Ka in the data set with Trypanosoma brucei [4] amounted to 500 M⁻¹ s⁻¹.
As to `Cc1cccc(C[C@H](NC(=O)c2cc(F)cc(F)c2)C(=O)N[C@H](/C=C/S(=O)(=O)c2ccccc2)CCc2ccccc2)c1`, the results for the Ratio (in the data set on Trypanosoma brucei [1]; in the data set with Trypanosoma brucei [4]; in data set [5]) were 456000 M⁻¹ s⁻¹, 16000 M⁻¹ s⁻¹ and 105000 M⁻¹ s⁻¹, respectively. Moreover, the values for the Kinact (with Trypanosoma brucei [3]; in data set [6]) were 0.023 s⁻¹ and 0.0052 s⁻¹, respectively. The Activity result in the data set with J774 is on record as “Toxic”. This molecule also had a Survival in the data set on Trypanosoma cruzi of 12 days. The same molecule showed a Ki at Cruzipain of 50 nM.
Turning to `Cc1ccc(C[C@H](NC(=O)c2ccccn2)C(=O)N[C@H](/C=C/S(=O)(=O)c2ccccc2)CCc2ccccc2)cc1`, the Ratio was found to be 327000 M⁻¹ s⁻¹ with Trypanosoma brucei [1] and 16000 M⁻¹ s⁻¹ in data set [5]. Further, the Ki amounted to 880 nM in data set [2] and 1700 nM on Cruzipain. Further, the Kinact with Trypanosoma brucei [3] was found to be 0.29 s⁻¹; in data set [6] it was 0.027 s⁻¹. Besides, in the data set on Trypanosoma brucei [4], the Ka came to 60 M⁻¹ s⁻¹.
Take `CN1CCN(C(=O)N[C@@H](Cc2cccnc2)C(=O)N[C@H](/C=C/S(=O)(=O)c2ccccc2)CCc2ccccc2)CC1`: the Ka was 55000 M⁻¹ s⁻¹ in the data set with Trypanosoma brucei [1] and 800 M⁻¹ s⁻¹ with Trypanosoma brucei [4]. Further, the Ratio in [5] was 45000 M⁻¹ s⁻¹. In data set [6], this molecule yielded a Kinact of 0.16 s⁻¹. This molecule also showed a Ki on Cruzipain of 3600 nM.
For `O=C(N[C@@H](Cc1cccc(C(F)(F)F)c1)C(=O)N[C@H](/C=C/S(=O)(=O)c1ccccc1)CCc1ccccc1)c1cc(F)cc(F)c1`, the Ratio in the data set on Trypanosoma brucei [1] was determined as 52000 M⁻¹ s⁻¹. Moreover, in [2], the Ki worked out at 33 nM. This molecule also returned a Kinact in the data set on Trypanosoma brucei [3] of 0.0017 s⁻¹. In the data set on J774, the Activity result is “Non-toxic”. For the same molecule, the Survival with Trypanosoma cruzi was 23 days.
Regarding `Cc1ccc(C[C@H](NC(=O)N2CCN(C)CC2)C(=O)N[C@H](/C=C/S(=O)(=O)c2ccccc2)CCc2ccccc2)cc1`, the Ratio with Trypanosoma brucei [1] was 852000 M⁻¹ s⁻¹; in the data set on Trypanosoma brucei [4], 10000 M⁻¹ s⁻¹. The affinity in data set [2] corresponds to a Ki of 120 nM. In the data set with Trypanosoma brucei [3], the Kinact is 0.11 s⁻¹. Further, the Ka in data set [5] was found to be 440000 M⁻¹ s⁻¹.
For `CN1CCN(C(=O)N[C@@H](Cc2cccc(C(F)(F)F)c2)C(=O)N[C@H](/C=C/S(=O)(=O)c2ccccc2)CCc2ccccc2)CC1`, the Ka in the data set with Trypanosoma brucei [1] is 81000 M⁻¹ s⁻¹; with Trypanosoma brucei [4], 400 M⁻¹ s⁻¹. In the data set with J774, the Activity result was “Toxic”. In the data set on Trypanosoma cruzi, this molecule registered a Survival of 42 days. Also, in [5], the Ratio worked out at 53000 M⁻¹ s⁻¹. In data set [6], this molecule returned a Kinact of 0.009 s⁻¹. On Cruzipain, this molecule yielded a Ki of 170 nM.
As for `Cc1cccc(C[C@H](NC(=O)N2CCN(C)CC2)C(=O)N[C@H](/C=C/S(=O)(=O)c2ccccc2)CCc2ccccc2)c1`, the Ratio in the data set on Trypanosoma brucei [1] worked out at 517000 M⁻¹ s⁻¹; with Trypanosoma brucei [4] it was 19000 M⁻¹ s⁻¹; in data set [5], 257000 M⁻¹ s⁻¹. Moreover, the results for the Ki (in [2]; on Cruzipain) were 170 nM and 3300 nM, respectively. Moreover, the Kinact with Trypanosoma brucei [3] came out at 0.088 s⁻¹; in [6], 0.86 s⁻¹. Besides, the Activity entry in the data set on J774 is “Non-toxic”. In the data set on Trypanosoma cruzi, this molecule showed a Survival of 42 days.
With `Cc1ccc(C[C@H](NC(=O)c2cc(F)cc(F)c2)C(=O)N[C@H](/C=C/S(=O)(=O)c2ccccc2)CCc2ccccc2)cc1`, the Ratio in the data set with Trypanosoma brucei [1] was 366000 M⁻¹ s⁻¹; in data set [5], 34000 M⁻¹ s⁻¹. Moreover, the Ki is 30 nM in data set [2] and 350 nM at Cruzipain. The Kinact in the data set with Trypanosoma brucei [3] amounted to 0.011 s⁻¹; in data set [6] it was 0.012 s⁻¹.
Turning to `Cc1cccc(C[C@H](NC(=O)c2ccccn2)C(=O)N[C@H](/C=C/S(=O)(=O)c2ccccc2)CCc2ccccc2)c1`, the values for the Ratio (in the data set on Trypanosoma brucei [1]; in [5]) were 173000 M⁻¹ s⁻¹ and 36000 M⁻¹ s⁻¹, respectively. For the same molecule, the inhibition constant (Ki) in data set [2] amounted to 230 nM; on Cruzipain, 280 nM. The Kinact in the data set with Trypanosoma brucei [3] came to 0.04 s⁻¹; in [6], 0.01 s⁻¹. The Ka in the data set with Trypanosoma brucei [4] came to 100 M⁻¹ s⁻¹.
Regarding `Cc1cccc(C[C@H](NC(=O)c2ccc(C(F)(F)F)cc2)C(=O)N[C@H](/C=C/S(=O)(=O)c2ccccc2)CCc2ccccc2)c1`, the Ratio with Trypanosoma brucei [1] turned out to be 116000 M⁻¹ s⁻¹; in data set [5], 38000 M⁻¹ s⁻¹. Also, the Ki in data set [2] was found to be 43 nM; at Cruzipain, 92 nM. Moreover, the Kinact in the data set on Trypanosoma brucei [3] amounted to 0.005 s⁻¹; in [6], 0.0035 s⁻¹. In the data set on J774, the Activity result is “Toxic”. Also, in the data set on Trypanosoma cruzi, the Survival was 8 days.
Molecule `CN1CCN(C(=O)N[C@@H](Cc2ccccc2)C(=O)N[C@H](/C=C/S(=O)(=O)c2ccccc2)CCc2ccccc2)CC1` [K-777] returned a Ki in [2] of 270 nM. In addition, the Ka in the data set with Trypanosoma brucei [4] turned out to be 1000 M⁻¹ s⁻¹. For the same molecule, the Activity result with J774 was “Non-toxic”. This molecule returned a Survival in the data set on Trypanosoma cruzi of 42 days.
On to `Cc1ccc(C[C@H](NC(=O)c2ccc3c(c2)OCCO3)C(=O)N[C@H](/C=C/S(=O)(=O)c2ccccc2)CCc2ccccc2)cc1`, for which the Ratio with Trypanosoma brucei [1] was determined as 1.57e+06 M⁻¹ s⁻¹; in [5] it was 311000 M⁻¹ s⁻¹. Besides, the Ki came to 20 nM in [2] and 19 nM on Cruzipain. Also, the Kinact stood at 0.031 s⁻¹ with Trypanosoma brucei [3] and 0.006 s⁻¹ in data set [6]. In addition, in the data set with Trypanosoma brucei [4], the Ka worked out at 600 M⁻¹ s⁻¹.
In the case of `O=C(N[C@@H](Cc1ccccc1)C(=O)N[C@H](/C=C/S(=O)(=O)c1ccccc1)CCc1ccccc1)c1ccc2c(c1)OCCO2`, the Ratio amounted to 223000 M⁻¹ s⁻¹ with Trypanosoma brucei [1] and 70000 M⁻¹ s⁻¹ in data set [5]. In addition, the Ki stood at 85 nM in data set [2] and 80 nM at Cruzipain. In addition, the values for the Kinact (with Trypanosoma brucei [3]; in data set [6]) were 0.019 s⁻¹ and 0.0056 s⁻¹, respectively. In the data set with Trypanosoma brucei [4], the Ka came out at 540 M⁻¹ s⁻¹.
Take `Cc1cccc(C[C@H](NC(=O)c2ccc3c(c2)OCCO3)C(=O)N[C@H](/C=C/S(=O)(=O)c2ccccc2)CCc2ccccc2)c1`: the Ratio in the data set with Trypanosoma brucei [1] was determined as 252000 M⁻¹ s⁻¹; in data set [5], 14000 M⁻¹ s⁻¹. Besides, the Ki in data set [2] came out at 37 nM; at Cruzipain, 71 nM. The Kinact amounted to 0.0093 s⁻¹ in the data set on Trypanosoma brucei [3] and 0.001 s⁻¹ in data set [6]. Besides, the Ka in the data set on Trypanosoma brucei [4] turned out to be 650 M⁻¹ s⁻¹.
Take `O=C(N[C@@H](Cc1ccccc1)C(=O)N[C@H](/C=C/S(=O)(=O)c1ccccc1)CCc1ccccc1)c1ccc(C(F)(F)F)cc1`: the Ratio in the data set on Trypanosoma brucei [1] was determined as 104000 M⁻¹ s⁻¹; in [5], 100000 M⁻¹ s⁻¹. In addition, the values for the Ki (in data set [2]; at Cruzipain) were 87 nM and 97 nM, respectively. For the same molecule, the values for the Kinact (with Trypanosoma brucei [3]; in [6]) were 0.009 s⁻¹ and 0.0097 s⁻¹, respectively. Moreover, in the data set on Trypanosoma brucei [4], the Ka is less than 5 M⁻¹ s⁻¹. Further, the Activity result in the data set with J774 is reported as “Non-toxic”. The molecule also registered a Survival with Trypanosoma cruzi of 8 days.
Regarding `O=C(N[C@@H](Cc1ccccc1)C(=O)N[C@H](/C=C/S(=O)(=O)c1ccccc1)CCc1ccccc1)c1ccccn1`, the values for the Ratio (in the data set on Trypanosoma brucei [1]; in data set [5]) were 150000 M⁻¹ s⁻¹ and 120000 M⁻¹ s⁻¹, respectively. In addition, the results for the Ki (in data set [2]; at Cruzipain) were 910 nM and 250 nM, respectively. For the same molecule, the Kinact turned out to be 0.14 s⁻¹ with Trypanosoma brucei [3] and 0.03 s⁻¹ in data set [6]. The Ka in the data set on Trypanosoma brucei [4] was 70 M⁻¹ s⁻¹. Besides, the Activity result in the data set with J774 is listed as “Non-toxic”. The same molecule returned a Survival with Trypanosoma cruzi of 42 days.
Take `O=C(N[C@@H](Cc1ccccc1)C(=O)N[C@H](/C=C/S(=O)(=O)c1ccccc1)CCc1ccccc1)c1cc(F)cc(F)c1`: the values for the Ratio (in the data set with Trypanosoma brucei [1]; in data set [5]) were 317000 M⁻¹ s⁻¹ and 31000 M⁻¹ s⁻¹, respectively. Further, the Ki worked out at 66 nM in data set [2] and 980 nM on Cruzipain. Also, the Kinact is 0.021 s⁻¹ in the data set with Trypanosoma brucei [3] and 0.31 s⁻¹ in data set [6]. For the same molecule, the Activity result in the data set on J774 is listed as “Toxic”. The molecule also displayed a Survival in the data set with Trypanosoma cruzi of 12 days.
In the case of `Cc1ccc(C[C@H](NC(=O)c2ccc(C(F)(F)F)cc2)C(=O)N[C@H](/C=C/S(=O)(=O)c2ccccc2)CCc2ccccc2)cc1`, the Ratio with Trypanosoma brucei [1] amounted to 420000 M⁻¹ s⁻¹; in [5], 109000 M⁻¹ s⁻¹. In addition, the Ki in [2] is 33 nM; at Cruzipain, 45 nM. Besides, the Kinact came out at 0.014 s⁻¹ in the data set with Trypanosoma brucei [3] and 0.0049 s⁻¹ in data set [6].
